Data as given in ChEMBL document CHEMBL3739417, “Synthesis and biological evaluation of novel 4,5-disubstituted 2H-1,2,3-triazoles as cis-constrained analogues of combretastatin A-4” (2015).
The source made the active and inactive calls. The calls are words filed in the database; no cut-off is given here.

Assays:
[1] = Inhibition of colony formation in rat 9LSF cells after 24 hrs by crystal violet staining; assay type: functional; details: read-out: LD50 (the source's name)
Summary of the method: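 9LSF rat gliosarcoma cells exposed for 24 hours at 1 nM, 3 nM, 10 nM, 30 nM, 100 nM, 1 μM or 10 μM. Then trypsinized, counted, seeded in triplicate and incubated at 37°C until colonies exceeded 50 cells. Flasks with fewer than 50,000 cells got 50,000 lethally irradiated A549 feeder cells first. Colonies fixed, crystal violet-stained and counted. LD50 from four-parameter logistic fit, mean ± SEM of 3 independent experiments.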

[2] = Cell cycle arrest in rat 9LSF cells assessed as accumulation at G2/M phase at 50 nM after 24 hrs by propidium iodide based flow cytometry; assay type: functional
Summary of the method: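 9LSF rat gliosarcoma cells were exposed to 50 nM compound for 24 h alongside untreated controls. Cells were then trypsinized, counted, rinsed in PBS and fixed in ice-cold 70% EtOH/PBS at 10⁶ cells/mL, then held at 4°C. For analysis, 10⁶ cells were pelleted, rinsed three times in PBS and resuspended in 1 mL PBS with 1 µL PI (12.5 mg/mL stock in DMSO). The G2/M fraction was read by flow cytometry.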

Compound: COc1ccc(-c2n[nH]nc2-c2cc(OC)c(OC)c(OC)c2)cc1O
- CC50 [1]: 7.5 nM
- Activity [2]: Active
